Measured values from ChEMBL document CHEMBL4028848, “Discovery of N-{4-[5-(4-Fluorophenyl)-3-methyl-2-methylsulfanyl-3H-imidazol-4-yl]-pyridin-2-yl}-acetamide (CBS-3595), a Dual p38α MAPK/PDE-4 Inhibitor with Activity against TNFα-Related Diseases” (J Med Chem, 2017).
Blank lines part the entries; values can stand above or below the compound they belong to. The source made the active and inactive calls. No cut-off for these calls is given here.

Columns and labels:
[1] = Inhibition of PDE4 in human U937 cells assessed as [3H]cAMP hydrolysis; type: cell-based
[2] = target: 3',5'-cyclic-AMP phosphodiesterase 4A (Homo sapiens, UniProt P27815); experiment: Inhibition of human PDE4A4 expressed in sf9 cells
3',5'-cyclic-AMP phosphodiesterase 4A, sequence (P27815 whole entry): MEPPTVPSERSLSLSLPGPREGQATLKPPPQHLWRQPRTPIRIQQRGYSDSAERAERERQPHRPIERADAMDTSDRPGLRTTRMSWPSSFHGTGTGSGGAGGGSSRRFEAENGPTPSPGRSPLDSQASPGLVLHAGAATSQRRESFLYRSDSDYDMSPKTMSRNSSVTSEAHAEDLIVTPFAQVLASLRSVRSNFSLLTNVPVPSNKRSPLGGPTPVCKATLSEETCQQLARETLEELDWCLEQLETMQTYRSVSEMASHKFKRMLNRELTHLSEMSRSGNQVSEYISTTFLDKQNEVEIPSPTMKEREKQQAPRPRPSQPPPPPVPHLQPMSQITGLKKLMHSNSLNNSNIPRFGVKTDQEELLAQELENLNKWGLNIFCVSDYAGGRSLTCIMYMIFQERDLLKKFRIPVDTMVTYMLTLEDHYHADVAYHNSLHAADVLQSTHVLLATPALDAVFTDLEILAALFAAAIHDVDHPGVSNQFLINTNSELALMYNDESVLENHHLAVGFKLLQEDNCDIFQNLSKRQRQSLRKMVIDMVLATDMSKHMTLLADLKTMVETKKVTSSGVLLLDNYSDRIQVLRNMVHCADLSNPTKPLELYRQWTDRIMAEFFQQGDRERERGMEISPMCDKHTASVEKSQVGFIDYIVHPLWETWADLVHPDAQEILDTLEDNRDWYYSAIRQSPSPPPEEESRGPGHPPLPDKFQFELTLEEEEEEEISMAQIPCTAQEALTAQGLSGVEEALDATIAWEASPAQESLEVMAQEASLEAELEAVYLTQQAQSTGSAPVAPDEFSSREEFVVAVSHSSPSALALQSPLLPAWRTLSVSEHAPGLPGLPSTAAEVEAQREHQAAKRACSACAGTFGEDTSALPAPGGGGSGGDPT

[3] = target: 3',5'-cyclic-AMP phosphodiesterase 4B (Homo sapiens, UniProt Q07343); experiment: Inhibition of human PDE4B1 expressed in sf9 cells
3',5'-cyclic-AMP phosphodiesterase 4B, sequence (Q07343 whole entry): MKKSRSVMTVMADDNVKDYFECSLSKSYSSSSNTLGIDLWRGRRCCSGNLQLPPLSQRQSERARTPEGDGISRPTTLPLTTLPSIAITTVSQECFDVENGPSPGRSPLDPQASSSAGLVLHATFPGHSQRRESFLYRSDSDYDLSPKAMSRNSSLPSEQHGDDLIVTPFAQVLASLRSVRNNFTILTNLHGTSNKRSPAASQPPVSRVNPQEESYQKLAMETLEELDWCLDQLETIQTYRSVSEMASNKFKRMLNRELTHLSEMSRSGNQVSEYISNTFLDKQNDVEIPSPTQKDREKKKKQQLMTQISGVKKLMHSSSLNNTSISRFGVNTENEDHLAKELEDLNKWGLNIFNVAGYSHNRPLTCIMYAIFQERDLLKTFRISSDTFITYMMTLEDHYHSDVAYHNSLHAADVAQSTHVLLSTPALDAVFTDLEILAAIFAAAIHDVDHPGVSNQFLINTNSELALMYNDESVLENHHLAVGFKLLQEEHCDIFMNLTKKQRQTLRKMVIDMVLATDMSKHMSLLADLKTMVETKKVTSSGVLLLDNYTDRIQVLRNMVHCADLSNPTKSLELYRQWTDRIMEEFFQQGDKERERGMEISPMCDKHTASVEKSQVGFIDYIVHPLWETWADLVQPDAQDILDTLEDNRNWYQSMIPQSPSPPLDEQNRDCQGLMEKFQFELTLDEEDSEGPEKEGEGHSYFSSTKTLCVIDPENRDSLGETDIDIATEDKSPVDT

[4] = target: 3',5'-cyclic-AMP phosphodiesterase 4C (Homo sapiens, UniProt Q08493); experiment: Inhibition of human PDE4C1 expressed in sf9 cells
3',5'-cyclic-AMP phosphodiesterase 4C, sequence (Q08493 whole entry): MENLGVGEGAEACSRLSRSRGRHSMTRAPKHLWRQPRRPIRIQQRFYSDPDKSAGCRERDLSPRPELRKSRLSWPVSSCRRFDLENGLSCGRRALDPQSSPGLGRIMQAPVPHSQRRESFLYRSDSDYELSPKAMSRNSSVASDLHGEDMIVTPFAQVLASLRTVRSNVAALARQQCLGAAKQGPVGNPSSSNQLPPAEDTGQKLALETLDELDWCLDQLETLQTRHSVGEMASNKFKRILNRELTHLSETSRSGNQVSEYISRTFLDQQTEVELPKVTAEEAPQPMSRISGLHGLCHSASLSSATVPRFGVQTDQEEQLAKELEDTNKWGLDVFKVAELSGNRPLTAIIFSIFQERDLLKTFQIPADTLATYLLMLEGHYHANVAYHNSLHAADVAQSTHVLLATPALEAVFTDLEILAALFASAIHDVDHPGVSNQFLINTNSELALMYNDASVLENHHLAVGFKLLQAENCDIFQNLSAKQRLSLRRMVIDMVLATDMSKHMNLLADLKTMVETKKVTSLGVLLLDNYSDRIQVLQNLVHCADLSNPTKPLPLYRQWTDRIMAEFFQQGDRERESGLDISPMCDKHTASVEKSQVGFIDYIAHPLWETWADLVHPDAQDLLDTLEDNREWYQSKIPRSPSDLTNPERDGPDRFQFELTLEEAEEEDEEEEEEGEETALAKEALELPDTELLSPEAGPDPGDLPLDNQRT

[5] = target: T1, 3',5'-cyclic-AMP phosphodiesterase 4D (Homo sapiens, UniProt Q08499); experiment: Inhibition of human PDE4D2 expressed in sf9 cells
T1 sequence (Q08499 whole entry): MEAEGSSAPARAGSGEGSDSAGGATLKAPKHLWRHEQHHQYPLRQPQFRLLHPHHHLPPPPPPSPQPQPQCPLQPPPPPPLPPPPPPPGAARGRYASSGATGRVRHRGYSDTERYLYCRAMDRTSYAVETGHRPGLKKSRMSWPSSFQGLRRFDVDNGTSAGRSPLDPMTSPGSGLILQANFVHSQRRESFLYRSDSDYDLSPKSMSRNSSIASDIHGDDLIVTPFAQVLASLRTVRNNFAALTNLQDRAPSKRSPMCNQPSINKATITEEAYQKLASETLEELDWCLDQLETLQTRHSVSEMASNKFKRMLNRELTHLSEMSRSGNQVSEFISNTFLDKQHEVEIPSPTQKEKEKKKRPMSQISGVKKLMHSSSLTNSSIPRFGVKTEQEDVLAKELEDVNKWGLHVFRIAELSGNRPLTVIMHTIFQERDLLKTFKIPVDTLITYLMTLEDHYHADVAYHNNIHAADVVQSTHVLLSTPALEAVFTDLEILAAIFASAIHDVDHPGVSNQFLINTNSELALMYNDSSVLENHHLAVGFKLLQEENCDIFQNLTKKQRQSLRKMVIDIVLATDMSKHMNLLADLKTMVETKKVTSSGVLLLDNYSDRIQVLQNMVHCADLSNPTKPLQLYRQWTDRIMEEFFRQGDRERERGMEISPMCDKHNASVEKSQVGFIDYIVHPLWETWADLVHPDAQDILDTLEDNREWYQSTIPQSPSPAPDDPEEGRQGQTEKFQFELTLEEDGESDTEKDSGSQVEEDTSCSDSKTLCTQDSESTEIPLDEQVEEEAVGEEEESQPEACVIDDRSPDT

[6] = target: T1, 3',5'-cyclic-AMP phosphodiesterase 4D; experiment: Inhibition of human PDE4D3 expressed in sf9 cells
[7] = species: Homo sapiens; experiment: Inhibition of PDE3 in human U937 cells assessed as [3H]cAMP hydrolysis at 10 uM; type: cell-based
[8] = target: RAF proto-oncogene serine/threonine-protein kinase (Homo sapiens) (UniProt P04049); experiment: Inhibition of c-RAF (unknown origin) at 10 uM relative to control
RAF proto-oncogene serine/threonine-protein kinase (Homo sapiens), sequence (P04049 whole entry): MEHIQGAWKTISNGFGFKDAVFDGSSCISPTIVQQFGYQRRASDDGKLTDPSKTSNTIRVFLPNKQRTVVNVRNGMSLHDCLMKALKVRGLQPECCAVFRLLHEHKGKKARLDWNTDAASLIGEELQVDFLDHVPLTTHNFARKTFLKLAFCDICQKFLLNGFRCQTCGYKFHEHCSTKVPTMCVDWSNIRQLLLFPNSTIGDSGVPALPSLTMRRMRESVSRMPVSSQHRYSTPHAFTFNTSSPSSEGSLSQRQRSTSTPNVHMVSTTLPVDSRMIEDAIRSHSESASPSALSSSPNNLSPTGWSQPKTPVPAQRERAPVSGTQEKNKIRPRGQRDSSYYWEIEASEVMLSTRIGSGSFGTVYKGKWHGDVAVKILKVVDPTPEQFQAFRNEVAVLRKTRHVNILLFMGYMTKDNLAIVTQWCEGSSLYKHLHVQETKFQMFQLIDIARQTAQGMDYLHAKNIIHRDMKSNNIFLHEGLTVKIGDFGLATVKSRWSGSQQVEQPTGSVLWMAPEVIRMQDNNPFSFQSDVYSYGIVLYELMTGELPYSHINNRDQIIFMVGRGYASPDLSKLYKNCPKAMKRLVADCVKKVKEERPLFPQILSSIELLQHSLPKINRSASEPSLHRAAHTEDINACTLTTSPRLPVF

[9] = target: Mitogen-activated protein kinase 9 (Homo sapiens) (UniProt P45984); experiment: Inhibition of JNK2alpha2 (unknown origin) at 10 uM relative to control
Mitogen-activated protein kinase 9 (Homo sapiens), sequence (P45984 whole entry, looked up): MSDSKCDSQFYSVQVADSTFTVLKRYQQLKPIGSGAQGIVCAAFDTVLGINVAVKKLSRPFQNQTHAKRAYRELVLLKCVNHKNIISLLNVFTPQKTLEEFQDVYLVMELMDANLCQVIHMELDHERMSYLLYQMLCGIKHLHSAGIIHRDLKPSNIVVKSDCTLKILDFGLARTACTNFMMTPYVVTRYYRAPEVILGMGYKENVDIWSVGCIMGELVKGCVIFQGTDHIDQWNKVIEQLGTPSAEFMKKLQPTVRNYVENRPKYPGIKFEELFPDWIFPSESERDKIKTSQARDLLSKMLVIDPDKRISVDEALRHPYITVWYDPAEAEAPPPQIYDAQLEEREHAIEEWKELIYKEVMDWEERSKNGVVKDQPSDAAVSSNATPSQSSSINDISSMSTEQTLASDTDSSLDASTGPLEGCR

[10] = target: Mitogen-activated protein kinase 13 (Homo sapiens) (UniProt O15264); experiment: Inhibition of p38MAPK delta (unknown origin) at 10 uM relative to control
Mitogen-activated protein kinase 13 (Homo sapiens), sequence (O15264 whole entry): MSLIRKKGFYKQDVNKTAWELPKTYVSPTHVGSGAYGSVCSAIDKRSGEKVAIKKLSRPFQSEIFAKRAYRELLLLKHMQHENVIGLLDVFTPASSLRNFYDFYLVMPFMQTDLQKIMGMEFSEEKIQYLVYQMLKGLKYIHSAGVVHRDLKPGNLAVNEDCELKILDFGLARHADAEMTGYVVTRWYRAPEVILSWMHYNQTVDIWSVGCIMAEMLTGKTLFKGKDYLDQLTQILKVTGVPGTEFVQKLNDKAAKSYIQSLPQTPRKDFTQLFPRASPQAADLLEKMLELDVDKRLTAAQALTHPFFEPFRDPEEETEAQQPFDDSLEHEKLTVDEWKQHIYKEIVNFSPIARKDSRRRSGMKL

[11] = target: Mitogen-activated protein kinase 1 (Homo sapiens) (UniProt P28482); experiment: Inhibition of MAPK2 (unknown origin) at 10 uM
[12] = target: Mitogen-activated protein kinase 14 (Homo sapiens, UniProt Q16539); experiment: Inhibition of P38 MAPKalpha in LPS-stimulated human whole blood assessed as decrease in TNFalpha level
Mitogen-activated protein kinase 14, sequence (Q16539 whole entry): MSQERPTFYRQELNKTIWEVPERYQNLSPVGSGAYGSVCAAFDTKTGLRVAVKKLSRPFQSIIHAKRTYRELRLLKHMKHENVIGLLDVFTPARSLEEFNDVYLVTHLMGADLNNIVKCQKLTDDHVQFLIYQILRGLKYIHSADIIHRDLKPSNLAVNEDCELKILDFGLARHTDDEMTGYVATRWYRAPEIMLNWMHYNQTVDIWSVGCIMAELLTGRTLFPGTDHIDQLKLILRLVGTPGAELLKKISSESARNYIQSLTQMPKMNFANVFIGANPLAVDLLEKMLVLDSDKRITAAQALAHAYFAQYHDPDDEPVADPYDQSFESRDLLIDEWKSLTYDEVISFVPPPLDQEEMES

[13] = Tmax in human at 10 mg, po administered as single dose; type: ADME, organism-based; details: in vivo
Procedure, shortened: (§1)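 Healthy subjects received single oral doses of 10, 20, 30 or 50 mg in a placebo-controlled, single-blind, randomized consecutive-dose study; 10 mg was also given fasting vs fed in a crossover. Plasma drug was sampled pre-dose and from 0.25 to 36 h post-dose. Mean Tmax was taken from individual concentration–time profiles.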

[14] = Tmax in human at 50 mg, po administered as single dose; type: ADME, organism-based; details: in vivo; procedure, shortened: as §1
[15] = Tmax in fasting human at 10 mg, po administered as single dose; type: ADME, organism-based; details: in vivo; procedure, shortened: as §1
[16] = Tmax in fed human at 10 mg, po administered as single dose; type: ADME, organism-based; details: in vivo; procedure, shortened: as §1
[17] = Tmax in human at 20 mg, po administered as single dose; type: ADME, organism-based; details: in vivo; procedure, shortened: as §1
[18] = Tmax in human at 30 mg, po administered as single dose; type: ADME, organism-based; details: in vivo; procedure, shortened: as §1
[19] = Cmax in human at 10 mg, po administered as single dose; type: ADME, organism-based; parameters: dose 10 mg, route oral; details: in vivo
Procedure, shortened: (§2)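 Oral single-dose PK; plasma concentrations of parent and metabolite measured. Dogs: blood sampled 0.25 to 24 h after dosing. Humans: healthy subjects, placebo-controlled single-blind randomized consecutive dosing, plasma sampled predose and 0.25–36 h post dose. 10 mg also given fasting and fed in crossover. Parameters derived from individual concentration–time profiles.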

[20] = Cmax in human at 50 mg, po administered as single dose; type: ADME, organism-based; parameters: dose 50 mg, route oral; details: in vivo
[21] = Cmax in fasting human at 10 mg, po administered as single dose; type: ADME, organism-based; parameters: dose 10 mg, route oral; details: in vivo
Procedure, shortened: (§3)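 Placebo-controlled, single-blind, randomized, consecutive-dosing study in healthy subjects given single oral doses, with 10 mg also given fasting and fed in a crossover. Plasma parent and active metabolite were measured predose and from 0.25 to 36 h post dose. PK parameters were derived from individual concentration–time profiles and reported as means.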

[22] = Cmax in fed human at 10 mg, po administered as single dose; type: ADME, organism-based; parameters: dose 10 mg, route oral; details: in vivo; procedure, shortened: as §3
[23] = Cmax in human at 20 mg, po administered as single dose; type: ADME, organism-based; parameters: dose 20 mg, route oral; details: in vivo; procedure, shortened: as §2
[24] = Cmax in human at 30 mg, po administered as single dose; type: ADME, organism-based; parameters: dose 30 mg, route oral; details: in vivo; procedure, shortened: as §2
[25] = AUC (0 to t) in human at 10 mg, po administered as single dose; type: ADME, organism-based; details: in vivo; procedure, shortened: as §3
[26] = AUC (0 to t) in human at 50 mg, po administered as single dose; type: ADME, organism-based; details: in vivo; procedure, shortened: as §3
[27] = AUC (0 to t) in fasting human at 10 mg, po administered as single dose; type: ADME, organism-based; details: in vivo; procedure, shortened: as §3
[28] = AUC (0 to t) in fed human at 10 mg, po administered as single dose; type: ADME, organism-based; details: in vivo; procedure, shortened: as §3
[29] = AUC (0 to t) in human at 20 mg, po administered as single dose; type: ADME, organism-based; details: in vivo; procedure, shortened: as §3
[30] = AUC (0 to t) in human at 30 mg, po administered as single dose; type: ADME, organism-based; details: in vivo; procedure, shortened: as §3
[31] = AUC (0 to infinity) in human at 10 mg, po administered as single dose; type: ADME, organism-based; parameters: dose 10 mg, time infinity, route oral; details: in vivo; procedure, shortened: as §3
[32] = AUC (0 to infinity) in human at 50 mg, po administered as single dose; type: ADME, organism-based; parameters: dose 50 mg, time infinity, route oral; details: in vivo; procedure, shortened: as §3
[33] = AUC (0 to infinity) in fasting human at 10 mg, po administered as single dose; type: ADME, organism-based; parameters: dose 10 mg, time infinity, route oral; details: in vivo; procedure, shortened: as §3
[34] = AUC (0 to infinity) in fed human at 10 mg, po administered as single dose; type: ADME, organism-based; parameters: dose 10 mg, route oral, time infinity; details: in vivo; procedure, shortened: as §3
[35] = AUC (0 to infinity) in human at 20 mg, po administered as single dose; type: ADME, organism-based; parameters: dose 20 mg, time infinity, route oral; details: in vivo; procedure, shortened: as §3
[36] = AUC (0 to infinity) in human at 30 mg, po administered as single dose; type: ADME, organism-based; parameters: dose 30 mg, time infinity, route oral; details: in vivo; procedure, shortened: as §3
[37] = Half life in human at 10 mg, po administered as single dose; type: ADME, organism-based; details: in vivo; procedure, shortened: as §2
[38] = Half life in human at 50 mg, po administered as single dose; type: ADME, organism-based; details: in vivo; procedure, shortened: as §2
[39] = Half life in fasting human at 10 mg, po administered as single dose; type: ADME, organism-based; details: in vivo; procedure, shortened: as §2
[40] = Half life in fed human at 10 mg, po administered as single dose; type: ADME, organism-based; details: in vivo; procedure, shortened: as §2
[41] = Half life in human at 20 mg, po administered as single dose; type: ADME, organism-based; details: in vivo; procedure, shortened: as §2
[42] = Half life in human at 30 mg, po administered as single dose; type: ADME, organism-based; details: in vivo; procedure, shortened: as §2
[43] = test system: Homo sapiens; experiment: Toxicity in human assessed as effect on CNS at 50 mg, po administered as single dose; type: organism-based; details: in vivo
Procedure, shortened: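 Single oral 50 mg dose given to healthy subjects in a placebo-controlled, single-blind, randomized FIH study. Adverse events, vital signs and physical findings were recorded, including CNS effects.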

[44] = Fraction unbound in human plasma; type: ADME, cell-free
Procedure, shortened: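 Plasma protein binding measured in human, Sprague–Dawley rat and Cynomolgus monkey plasma at 1, 10 and 30 μM compound. Reported as unbound fraction (%).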

[45] = target: cGMP-specific 3',5'-cyclic phosphodiesterase (Homo sapiens) (UniProt O76074); experiment: Inhibition of PDE5 in human U937 cells assessed as [3H]cAMP hydrolysis at 10 uM; type: cell-based
[46] = Half life in Beagle dog at 40 mg/kg, po by LC-MS/MS analysis; type: ADME, organism-based, Canis lupus familiaris; details: in vivo; procedure, shortened: as §2
[47] = test system: Rattus norvegicus; experiment: Toxicity in Sprague-Dawley rat assessed as hypoactivity at 2000 mg/kg, po administered via gavage measured on day 1 and 2; type: organism-based; details: in vivo

- IC50 [1]: 2000 nM
- IC50 [2]: 9900 nM
- IC50 [3]: 3500 nM
- IC50 [4]: > 10000 nM
- IC50 [5]: 2400 nM
- IC50 [6]: 700 nM
- inhibition [8]: inactive
- inhibition [9]: inactive
- inhibition [10]: inactive
- inhibition [11]: inactive
- IC50 [12]: 710 nM
- Tmax [13]: 4.7 h
- Tmax [14]: 5 h
- Tmax [15]: 6 h
- Tmax [16]: 6.7 h
- Tmax [17]: 5 h
- Tmax [18]: 6 h
- Cmax [19]: 190 nM
- Cmax [20]: 600 nM
- Cmax [21]: 150 nM
- Cmax [22]: 140 nM
- Cmax [23]: 360 nM
- Cmax [24]: 420 nM
- AUC(0-t) [25]: 2.95 µM·h
- AUC(0-t) [26]: 8.73 µM·h
- AUC(0-t) [27]: 2.82 µM·h
- AUC(0-t) [28]: 2.6 µM·h
- AUC(0-t) [29]: 6.38 µM·h
- AUC(0-t) [30]: 7.37 µM·h
- AUC(0-inf) [31]: 3.43 µM·h
- AUC(0-inf) [32]: 9.4 µM·h
- AUC(0-inf) [33]: 3.29 µM·h
- AUC(0-inf) [34]: 3.07 µM·h
- AUC(0-inf) [35]: 7.17 µM·h
- AUC(0-inf) [36]: 8.55 µM·h
- half-life [37]: 9.5 h
- half-life [38]: 9 h
- half-life [39]: 11.3 h
- half-life [40]: 10.7 h
- half-life [41]: 10.9 h
- half-life [42]: 11.3 h
- fraction unbound [44]: 0.5
- inhibition [45]: inactive
SMILES: Cn1c([S+](C)[O-])nc(-c2ccc(F)cc2)c1-c1ccnc(N)c1 (stereo unspecified)
- inhibition [7]: inactive
- Activity [43]: Non-Toxic

SMILES: CC(=O)Nc1cc(-c2c(-c3ccc(F)cc3)nc([S+](C)[O-])n2C)ccn1 (stereo unspecified)
- IC50 [1]: 200 to 400 nM
- IC50 [2]: 2900 nM
- IC50 [3]: 1900 nM
- IC50 [4]: 6400 nM
- IC50 [5]: 1100 nM
- IC50 [6]: 800 nM
- inhibition [7]: inactive
- inhibition [8]: 36%
- inhibition [9]: 51%
- inhibition [10]: 35%
- IC50 [12]: 710 nM
- half-life [46]: 7.8 h
- Activity [47]: Toxic
- Tmax [13]: 2.2 h
- Tmax [14]: 1.5 h
- Tmax [15]: 3.3 h
- Tmax [16]: 3.7 h
- Tmax [17]: 2.9 h
- Tmax [18]: 2.3 h
- Cmax [19]: 200 nM
- Cmax [20]: 590 nM
- Cmax [21]: 140 nM
- Cmax [22]: 140 nM
- Cmax [23]: 310 to 314 nM
- Cmax [24]: 420 nM
- AUC(0-t) [25]: 0.95 µM·h
- AUC(0-t) [26]: 3.4 µM·h
- AUC(0-t) [27]: 0.73 µM·h
- AUC(0-t) [28]: 0.79 µM·h
- AUC(0-t) [29]: 1.99 µM·h
- AUC(0-t) [30]: 2.65 µM·h
- AUC(0-inf) [31]: 1.04 µM·h
- AUC(0-inf) [32]: 3.58 µM·h
- AUC(0-inf) [33]: 0.82 µM·h
- AUC(0-inf) [34]: 0.88 µM·h
- AUC(0-inf) [35]: 2.24 µM·h
- AUC(0-inf) [36]: 3.05 µM·h
- half-life [37]: 2.7 h
- half-life [38]: 3.2 h
- half-life [39]: 2.8 h
- half-life [40]: 2.8 h
- half-life [41]: 3.3 h
- half-life [42]: 3.4 h
- Activity [43]: Non-Toxic
- fraction unbound [44]: 0.5
- inhibition [45]: inactive
